ChEMBL document CHEMBL1142692, “Synthesis and biological evaluation of meperidine analogues at monoamine transporters” (J Med Chem, 2005)
Values joined by “and” are separate entries in the source; they are usually repeats but may differ in a detail not shown here. Identical values can stand only once.

Legend:
Mu-type opioid receptor [1] = molecular target: T1, Mu-type opioid receptor (Homo sapiens, UniProt P35372); test: Percent inhibition of [3H]DAMGO binding to rat brain mu-opioid receptor at 100 uM; conditions: target entry is the homologue from another species
[2] = molecular target: T2, Monoamine transporters; serotonin & dopamine (Homo sapiens) (UniProt P31645+Q01959); test: Ratio of binding affinity for dopamine and serotonin transporters; type: protein assay
In short: (§1)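 Ratio of Ki values, DAT/SERT. DAT Ki from [3H]WIN 35,428 (1.5 nM) competition in rat caudate-putamen membranes on ice, 1 h. SERT Ki from [3H]paroxetine (0.2 nM) binding to rat midbrain membranes, 90 min at room temperature, with 1 µM citalopram defining nonspecific binding.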

Mu-type opioid receptor [3] = molecular target: T1, Mu-type opioid receptor; test: Inhibition of [3H]DAMGO binding to mu-opioid receptor
[4] = Ratio of binding affinity for mu-opioid receptor and dopamine transporter
[5] = Ratio of binding affinity of mu-opioid receptor and serotonin transporter
[6] = molecular target: T3, Sodium-dependent dopamine transporter (Rattus norvegicus, UniProt P23977); test: Inhibition of [3H]-DA uptake in rat brain; type: functional, tissue-based
In short: (§2)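 Rat caudate-putamen chopped into 225 µm slices, suspended in oxygenated modified Krebs-HEPES buffer at 37 °C. Tissue preincubated 5 min with drug, then [3H]dopamine (final 15 nM) added for 5 min. Uptake stopped with ice-cold buffer and filtration; accumulated label extracted and counted by liquid scintillation. Specific uptake reported after subtracting filter binding. Single-concentration values are % inhibition at 100 µM.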

[7] = molecular target: Norepinephrine transporter (Rattus norvegicus) (UniProt Q9WTR4); test: Percent inhibition of [3H]nisoxetine binding to norepinephrine transporter at 10 uM
[8] = molecular target: Sodium-dependent dopamine transporter (Rattus norvegicus) (UniProt P23977); test: Percent inhibition of [3H]dopamine uptake in rat brain tissue at 100 uM; type: functional, tissue-based; in short: as §2
[9] = Ratio of binding affinity of mu-opioid receptor and dopamine transporter
[10] = molecular target: T2, Monoamine transporters; serotonin & dopamine (Homo sapiens); test: Ratio of binding affinity of dopamine and serotonin transporters; type: protein assay; in short: as §1
[11] = molecular target: T3, Sodium-dependent dopamine transporter; test: Inhibitory concentration against [3H]DA uptake in rat brain tissue; type: functional, tissue-based; in short: as §2
[12] = molecular target: T4, Norepinephrine transporter (Rattus norvegicus, UniProt Q9WTR4); test: Inhibition of [3H]-nisoxetine binding to rat norepinephrine transporter
In short: (§3)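 Male Sprague-Dawley rat frontal cortex membranes in 50 mM Tris, 120 mM NaCl, 5 mM KCl, pH 7.4, 8 mg tissue per tube. Incubated with [3H]nisoxetine (final 0.5 nM) for 1 h on ice, then filtered. Desipramine defines nonspecific binding. Single-concentration values are % specific binding remaining at 10 µM. Mean ± SEM of three experiments in triplicate.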

[13] = molecular target: Sodium-dependent dopamine transporter (Rattus norvegicus) (UniProt P23977); conditions: Brain, 100 uM
[14] = molecular target: Sodium-dependent dopamine transporter (Rattus norvegicus) (UniProt P23977); conditions: Brain, 100 uM; remark: listed apart in the source
[15] = molecular target: T4, Norepinephrine transporter; test: Inhibition of [3H]nisoxetine binding to rat norepinephrine transporter at 10 uM; in short: as §3
[16] = molecular target: Sodium-dependent dopamine transporter (Rattus norvegicus) (UniProt P23977); test: Percent inhibition of [3H]WIN-35428 binding to rat Dopamine transporter at 100 uM
In short: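 Male Sprague-Dawley rat caudate-putamen membranes in modified Krebs-HEPES buffer, pH 7.4. Drug preincubated 5 min, then [3H]WIN 35,428 (final 1.5 nM) added for 1 h on ice, followed by filtration. Value is % inhibition at 100 µM.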

[17] = molecular target: Sodium-dependent dopamine transporter (Rattus norvegicus) (UniProt P23977); test: Percent inhibition of [3H]DA uptake in rat brain tissue at 100 uM; type: functional, tissue-based; in short: as §2
Mu-type opioid receptor [18] = molecular target: T1, Mu-type opioid receptor; test: Inhibition of [3H]DAMGO binding to mu-opioid receptor at 100 uM
Mu-type opioid receptor [19] = molecular target: T1, Mu-type opioid receptor; test: Inhibition of [3H]-DAMGO binding to mu opioid receptor at 10 uM
[20] = Ratio of binding affinity of mu-opioid receptor and dopamine taransporter
[21] = molecular target: T3, Sodium-dependent dopamine transporter; test: Inhibitory concentration against [3H]dopamine uptake in rat brain tissue; type: functional, tissue-based
In short: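 Rat caudate-putamen chopped into 225 µm slices, suspended in Krebs-HEPES buffer pregassed with 95% O2/5% CO2 at 37 °C. Tissue preincubated 5 min with or without drug (highest 100 µM), then [3H]dopamine (15 nM final) added for 5 min. Stopped with ice-cold buffer and filtration; accumulated label extracted and counted by scintillation; filter binding subtracted. Three experiments in triplicate.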

Mu-type opioid receptor [22] = molecular target: T1, Mu-type opioid receptor; test: Inhibition of [3H]-DAMGO binding to mu-opioid receptor
[23] = Ratio of binding affinity of mu-opioid receptor and Serotonin transporter
[24] = molecular target: T2, Monoamine transporters; serotonin & dopamine (Homo sapiens); test: Ratio of binding affinity of dopamine and Serotonin transporters; type: protein assay; in short: as §1

Chain of Sodium-dependent dopamine transporter (Rattus norvegicus) (P23977 whole entry): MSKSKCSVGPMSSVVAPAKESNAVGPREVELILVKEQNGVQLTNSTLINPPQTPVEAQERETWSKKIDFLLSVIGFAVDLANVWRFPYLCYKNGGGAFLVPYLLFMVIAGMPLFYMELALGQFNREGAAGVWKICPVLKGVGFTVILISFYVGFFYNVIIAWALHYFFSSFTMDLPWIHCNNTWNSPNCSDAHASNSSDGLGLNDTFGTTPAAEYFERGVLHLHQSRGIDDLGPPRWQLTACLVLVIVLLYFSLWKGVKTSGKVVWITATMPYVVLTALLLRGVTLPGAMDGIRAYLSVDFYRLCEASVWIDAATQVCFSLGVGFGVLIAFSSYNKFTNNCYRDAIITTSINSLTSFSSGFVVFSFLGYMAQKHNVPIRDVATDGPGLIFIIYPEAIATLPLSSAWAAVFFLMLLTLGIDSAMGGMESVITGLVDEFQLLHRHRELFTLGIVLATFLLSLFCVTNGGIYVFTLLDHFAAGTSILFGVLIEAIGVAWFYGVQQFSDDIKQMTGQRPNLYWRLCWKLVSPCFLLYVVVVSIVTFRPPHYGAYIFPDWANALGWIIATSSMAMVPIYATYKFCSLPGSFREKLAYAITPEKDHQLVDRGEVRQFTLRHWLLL
T3 sequence (P23977 whole entry): as above
T4 sequence (Q9WTR4 whole entry): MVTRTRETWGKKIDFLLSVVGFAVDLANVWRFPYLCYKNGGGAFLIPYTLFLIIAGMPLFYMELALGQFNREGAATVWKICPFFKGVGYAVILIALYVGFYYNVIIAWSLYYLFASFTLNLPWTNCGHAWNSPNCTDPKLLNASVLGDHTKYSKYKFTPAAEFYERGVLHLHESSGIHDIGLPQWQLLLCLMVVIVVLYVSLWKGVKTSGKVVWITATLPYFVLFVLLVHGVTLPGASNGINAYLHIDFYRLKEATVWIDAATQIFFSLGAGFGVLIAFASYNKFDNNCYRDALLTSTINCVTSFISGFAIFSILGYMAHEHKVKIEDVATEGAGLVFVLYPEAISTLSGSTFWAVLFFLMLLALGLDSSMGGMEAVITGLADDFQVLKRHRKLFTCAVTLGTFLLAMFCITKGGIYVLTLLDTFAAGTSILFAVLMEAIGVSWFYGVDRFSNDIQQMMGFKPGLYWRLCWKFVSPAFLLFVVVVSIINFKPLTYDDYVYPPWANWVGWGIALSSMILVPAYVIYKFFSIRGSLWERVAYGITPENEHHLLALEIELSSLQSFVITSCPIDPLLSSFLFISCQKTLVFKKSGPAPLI
Chain of Norepinephrine transporter (Rattus norvegicus) (Q9WTR4 as listed by the source): as the sequence (Q9WTR4 whole entry) above
T1 sequence (P35372 whole entry): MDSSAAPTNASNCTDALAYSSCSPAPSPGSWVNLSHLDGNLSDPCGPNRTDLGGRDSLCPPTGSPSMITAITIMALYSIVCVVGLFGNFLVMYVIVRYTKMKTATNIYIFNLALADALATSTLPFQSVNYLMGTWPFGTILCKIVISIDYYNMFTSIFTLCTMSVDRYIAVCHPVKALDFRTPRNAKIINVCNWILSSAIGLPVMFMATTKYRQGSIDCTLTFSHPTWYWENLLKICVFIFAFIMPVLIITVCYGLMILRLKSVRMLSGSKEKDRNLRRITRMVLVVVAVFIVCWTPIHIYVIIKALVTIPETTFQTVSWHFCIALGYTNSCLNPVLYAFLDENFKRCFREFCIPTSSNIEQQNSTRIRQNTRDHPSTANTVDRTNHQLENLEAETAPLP
T2 sequence (P31645 whole entry, looked up): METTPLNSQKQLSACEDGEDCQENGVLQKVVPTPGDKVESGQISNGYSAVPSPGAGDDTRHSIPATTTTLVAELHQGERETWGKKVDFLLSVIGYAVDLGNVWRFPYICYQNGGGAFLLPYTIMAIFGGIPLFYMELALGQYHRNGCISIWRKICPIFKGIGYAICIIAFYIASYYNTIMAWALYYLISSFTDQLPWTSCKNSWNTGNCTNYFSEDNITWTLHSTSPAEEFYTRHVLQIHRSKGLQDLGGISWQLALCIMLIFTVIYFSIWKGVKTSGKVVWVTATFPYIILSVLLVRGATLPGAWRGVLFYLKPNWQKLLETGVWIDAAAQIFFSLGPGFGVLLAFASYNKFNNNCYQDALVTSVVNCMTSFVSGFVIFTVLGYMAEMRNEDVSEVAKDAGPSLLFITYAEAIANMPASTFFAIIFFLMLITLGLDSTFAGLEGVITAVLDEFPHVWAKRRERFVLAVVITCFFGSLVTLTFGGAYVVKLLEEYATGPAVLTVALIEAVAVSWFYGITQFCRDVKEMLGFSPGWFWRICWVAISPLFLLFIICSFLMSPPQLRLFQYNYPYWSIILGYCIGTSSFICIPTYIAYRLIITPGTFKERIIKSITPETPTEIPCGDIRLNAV
T2 sequence (Q01959 whole entry, looked up): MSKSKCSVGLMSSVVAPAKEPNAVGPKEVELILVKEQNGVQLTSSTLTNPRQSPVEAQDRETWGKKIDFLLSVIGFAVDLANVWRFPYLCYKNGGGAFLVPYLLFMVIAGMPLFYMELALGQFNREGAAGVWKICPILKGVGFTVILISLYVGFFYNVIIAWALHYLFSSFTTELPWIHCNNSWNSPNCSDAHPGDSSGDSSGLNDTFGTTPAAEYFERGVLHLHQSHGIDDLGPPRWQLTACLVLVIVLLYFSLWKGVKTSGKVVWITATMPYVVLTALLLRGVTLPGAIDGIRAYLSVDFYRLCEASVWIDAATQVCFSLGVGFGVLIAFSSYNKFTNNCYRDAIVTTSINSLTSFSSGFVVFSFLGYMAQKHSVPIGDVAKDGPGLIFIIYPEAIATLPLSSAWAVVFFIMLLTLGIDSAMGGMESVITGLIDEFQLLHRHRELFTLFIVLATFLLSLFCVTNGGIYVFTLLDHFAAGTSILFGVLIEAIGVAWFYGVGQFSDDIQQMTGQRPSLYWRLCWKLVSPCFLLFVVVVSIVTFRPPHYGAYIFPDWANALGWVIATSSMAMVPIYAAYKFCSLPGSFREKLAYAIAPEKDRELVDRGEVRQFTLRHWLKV

SMILES | inhibition (Mu-type opioid receptor [1]) [%] | Ki (Mu-type opioid receptor [3]) [µM] | Ratio [5] | inhibition [7] [%] | inhibition [8] [%] | Ratio [9] | Ratio [10] | IC50 [11] | Ki [12] [µM] | also measured
CN1CCC(C#N)(c2ccc(Cl)c(Cl)c2)CC1 | 46 | 40 | 49.7 | 94.1 | – | – | – | – | – | Ratio [2]: 3.32; Ratio [4]: 15; IC50 [6]: 11.1 µM
CCOC(=O)C1(c2ccc3ccccc3c2)CCN(C)CC1 | – | 2.03 | 282 | – | 16 | 1.78 | 158 | 3.19 µM and 11.6 µM | 71.1 | –
CCOC(=O)C1(c2ccc(Cl)c(Cl)c2)CCN(C)CC1 | – | 2.04 | 109 | – | 22 | 16.3 | 6.68 | 6.01 µM and 1.4 µM | 74.5 | –
CCOC(=O)C1(c2ccc(I)cc2)CCN(C)CC1 | – | 2.35 | 111 | – | – | – | – | 11.1 µM | 519 | –
Cc1ccc(C2(C#N)CCN(C)CC2)cc1 | – | 40.6 | 2.96 | 103 | – | 0.97 | 3.05 | – | – | inhibition [13]: 46%; inhibition [14]: 22%
CCOC(=O)C1(c2ccc(C)cc2)CCN(C)CC1 | – | 2.67 | 1.66 | 57.6 | – | 0.22 | 7.69 | 76.2 µM | – | –
CN1CCC(C#N)(c2ccc(F)cc2)CC1 | 15 | – | – | – | – | – | – | – | – | Ki [15]: 101 µM; inhibition [16]: 45%; inhibition [17]: 8%
CN1CCC(C#N)(c2ccc(Cl)cc2)CC1 | 51 | – | 0.18 | 106 | – | 1.67 | 4.31 | – | – | Ki (Mu-type opioid receptor [18]): 36.8 µM; inhibition [17]: 36%
CN1CCC(C#N)(c2ccc(I)cc2)CC1 | 61 | – | 40.2 | – | – | – | 19.4 | – | – | Ki (Mu-type opioid receptor [18]): 17.3 µM; inhibition (Mu-type opioid receptor [19]): 93.6%; Ratio [20]: 2.07; IC50 [21]: 36.7 µM
CN1CCC(C#N)(c2ccc3ccccc3c2)CC1 | 61 | – | 123 | 88.1 | 11 | 6.53 | 18.9 | – | – | Ki (Mu-type opioid receptor [18]): 15.4 µM
CCOC(=O)C1(c2ccc(Cl)cc2)CCN(C)CC1 | – | 4.41 | 15.9 | – | – | 1.08 | 14.8 | – | 601 | IC50 [6]: 26.9 µM
CCOC(=O)C1(c2ccc(F)cc2)CCN(C)CC1 | – | – | – | 71.9 | 47 | – | – | – | – | Ratio (Mu-type opioid receptor [22]): 0.14; Ratio [23]: 4.77; Ratio [24]: 34.7
